High-throughput results as filed in PubChem.
Sampled rows, rich in hits. Any-hit rate of the full collection: about 2.4%.
CSN deneddyl inh: inhibitors of CSN-mediated cullin deneddylation, primary screen, biochemical, fluorescence polarization, uHTS; Purified CSN, SCF-Nedd8-OG deneddylation; AID 651999, 2013; inhibition, % at 12.5 µM; COP9 signalosome complex subunit 5 (Homo sapiens), Q92905; 360,000 tested, 0.38% active;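 active means pattern-corrected inhibition above about 35%, with an unprinted fluorescence ratio check between 0.5 and 1.5, limit read from the data, passing the limit was not always enough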
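Test system: purified human Csn5 enzyme expressed in HEK293T cells. Amount: 0.24 nM enzyme. Reagent: SCFSkp2-Nedd8OG substrate at 10 nM final. Schedule: 90 min incubation of compound, enzyme and substrate at room temperature. Detection: fluorescence polarization. Read-out: % inhibition of substrate cleavage by Csn5.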
TPT1 inh: Candida albicans TPT1 enzyme inhibitors, primary screen, biochemical, fluorescence polarization; tRNA 2'-phosphotransferase TPT1 (Candida albicans SC5314); recombinant caTPT1, FP RNA substrate dephosphorylation; inhibition, % at 5 µM; 300,000 tested, 0.81% active;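 active means inhibition above the mean of all tested compounds plus 3 SD, set per screening campaign, cut at about 24% in these data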
Rpn11 inh: Rpn11 (PSMD14) deubiquitinase inhibitors, primary screen, biochemical, fluorescence polarization, uHTS. human 26S proteasome, Ub4-pepOG fluorescence polarization; 20S core pre-blocked with epoxomicin. inhibition, % at 20 µM. 360,000 tested, 0.59% active. AID 588493, 2011;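 active means inhibition at 20 µM, scaled to each plate's controls, above about 33%, limit read from the data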
HNF4A DNA FP: change in binding of human HNF4A to DNA, primary screen, biochemical, fluorescence polarization, FITC-DNA; Hepatocyte nuclear factor 4-alpha (Homo sapiens), P41235; 1 h; activity change, % at 10 µM; 360,000 tested, 0.3% active; AID 1224865, 2016; in the data active means activity change above about 30%, passing the limit was not always enough
Neddylation inh: inhibitors of cullin neddylation, primary screen, biochemical, TR-FRET, uHTS, NAE and Ubc12; 360,000 tested, 0.58% active; NEDD8-conjugating enzyme Ubc12 (Homo sapiens) + NEDD8-activating enzyme E1 regulatory …; inhibition, % at 25 µM; AID 651699, 2012; in the data active means inhibition above about 36%
Rin1-Abl PPI inh: inhibitors of Rin1-Abl protein binding, primary screen, biochemical, TR-FRET; 360,000 tested, 0.4% active; AID 588664, 2011; inhibition, % at 7.35 µM; Tyrosine-protein kinase ABL1 (Homo sapiens) + Ras and Rab interactor 1 (Homo sapiens), …; in the data active means inhibition above about 5%, passing the limit was not always enough
Neddyl conf: blockade of NEDD8 conjugation to cullin – biochemical, TR-FRET, single concentration, confirmation; TR-FRET cullin neddylation biochemical assay; shares compounds with Neddylation inh; 1,800 tested, 13% active; calls only at 25 µM; AID 652217, 2013; in the data active means inhibition above about 40%;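 further: neddylation substrate is the cullin 1 ring ligase complex with SKP2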
Each line names hits and unclear results; the compound was inactive in the other large screens (follow-up assays come after a bar, where shown).

O=C(N/N=C/c1sc(=O)n(-c2ccccc2)c1Cl)c1ccccc1	none
COc1cccc(-c2cnc(C(O)c3ccc(C)cc3C)[nH]2)c1 (stereo not drawn)	none (no result: TPT1 inh)
CCCCCn1nc(C(=O)N(CC(C)C)c2c(N)n(CCCC)c(=O)[nH]c2=O)c2ccccc2c1=O	none
COc1cccc(/C=C/C(=O)N2CCN(S(=O)(=O)c3ccccc3)CC2)c1	Neddylation inh 41.2 (no result: TPT1 inh) | Neddyl conf inactive
C[C@@H]1Cn2cnc(C(=O)N[C@@H](Cc3c[nH]c4ccccc34)C(=O)OC(C)(C)C)c2C(=O)N1	none (no result: TPT1 inh)
Cc1ccc(C(=O)NCC(=O)NCC(=O)OCC(=O)c2ccc(Br)cc2)cc1	none
Cc1ccc(CNC(=O)c2cc(C3CC3)nc3c2cnn3C(C)C)cc1	Neddylation inh 43 (no result: TPT1 inh) | Neddyl conf inactive
COc1ccccc1-c1sc2cc3c(cc2c1C#Cc1cncn1C)OCO3	Neddylation inh 30 (no result: TPT1 inh) | Neddyl conf active
CC(=O)Nc1ccc(NC(=O)C2(C)Cc3c(-c4cccc(C(N)=O)c4)ccnc3O2)cc1 (stereo not drawn)	none (no result: TPT1 inh)
C/C(N)=C(/C#N)C(=O)COC(=O)C1CCC(C(C)(C)C)CC1 (stereo not drawn)	CSN deneddyl inh 116.8
CC(C)(C)NC(=O)C(c1ccc(C(F)(F)F)cc1)n1c(=O)c(-c2ccco2)nc2ccccc21 (stereo not drawn)	HNF4A DNA FP 42.4 (no result: TPT1 inh, Rpn11 inh, Rin1-Abl PPI inh)
COc1ccc(-n2cc(CNCCc3cnc[nH]3)c(-c3cccc(F)c3)n2)cc1	none (not shown: Neddylation inh)
CN1CCOc2c1cnn(CCO)c2=O	Neddylation inh 40 (no result: TPT1 inh) | Neddyl conf inactive
Cn1nnnc1Sc1ncnc2scc(-c3ccc(Br)cc3)c12	none (no result: TPT1 inh)
COc1ccc(-c2cc(C(=O)N3CCN(c4ccccc4O)CC3)c3ccccc3n2)cc1OC	Neddylation inh 54 | Neddyl conf active
Cc1ccc(C)n1/N=C1/NC(=O)CS1	CSN deneddyl inh 46.1
O=C(Nc1cccc2nsnc12)c1cccs1	none (not shown: Neddylation inh) | Neddyl conf inactive
CN1CCc2c1nc1ccccc1c2NC(=O)CN1CCCC1	Neddylation inh 41.4 | Neddyl conf inactive
CCOC(=O)Cn1nc(/C=C/c2ccccc2)ccc1=O	Neddylation inh 43 | Neddyl conf active
Cc1ccccc1S(=O)(=O)N1C[C@H]2CON(C)[C@H]2C[C@H]1c1cccc(N2CCOCC2)c1	none (no result: TPT1 inh)
CCCn1c(=O)[nH]c(=O)c2c1nc(-c1ccc(OC(F)F)c(OC)c1)n2CCOC	Neddylation inh 39.0 | Neddyl conf inactive
COc1ccc(-c2[nH]c(-c3cccc(OC)c3)nc2SCC(=O)NCc2ccco2)cc1	Neddylation inh 42.1 | Neddyl conf inactive
CCOC(=O)C1=C(C(=O)OCC)c2ccc(OC)c(OC)c2C1	Neddylation inh 41 (no result: TPT1 inh) | Neddyl conf inactive
Cc1ccc(S(=O)(=O)NCC(=O)NCC(=O)OC(C(=O)NC(N)=O)C(C)C)cc1C (stereo not drawn)	none
O=C(NC1CCCCC1)C(c1ccncc1)n1c(=O)c(-c2ccccc2)nc2ccccc21 (stereo not drawn)	Neddylation inh 45.1 (no result: TPT1 inh, Rpn11 inh, Rin1-Abl PPI inh) | Neddyl conf active
O=C1CSC(c2cn(-c3ccccc3)nc2-c2cc3ccccc3oc2=O)N1Cc1cccnc1 (stereo not drawn)	Neddylation inh 41.6 | Neddyl conf inactive
Cc1cnc(NC(=O)c2ccc(-c3nc4ccccc4s3)o2)s1	Neddylation inh 41 | Neddyl conf inactive
O=C1CC(c2cccc(Cl)c2)CC(O)=C1C=NC1CCCC1 (stereo not drawn)	none
COc1cccc(/C=C/C(=O)NCc2cn3cc(Cl)ccc3n2)c1OC	Neddylation inh 49.8 | Neddyl conf inactive
CCCc1c(O)nc(SCC(=O)O)[nH]c1=O	none
c1cc2c3c(cccc3c1)-c1cnccc1-2	Neddylation inh 55.7 (no result: TPT1 inh) | Neddyl conf active
